A selection: hits, their analogues and other compounds. The true share with any hit is near 3.4%.
Runt-SMMHC FRET: Runt domain-CBFb-SMMHC interaction inhibition | 0.74% of 220,000 active | Q01196+Q13951 | Cerulean-Runt/Venus-CBFb-SMMHC FRET ratio 530/480, 1 h | inhibition, % at 20 µM;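 active = mean inhibition across duplicate retests at 20 µM reaching about 50%, limit read from the data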;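 also: 0% = DMSO wells and 100% = wells with excess untagged CBFb-SMMHC; inhibitors lower the FRET ratio by blocking Runt binding to CBFb-SMMHC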
PHOSPHO1 inh: blocks human PHOSPHO1 phosphatase activity; 1.1% of 290,000 active; inhibition, % at 13.3 µM; recombinant PHOSPHO1, absorbance phosphatase assay; Q8TCT1; in the data active = inhibition above about 60%
Wee1 degr inh: blocks degradation of human Wee1 kinase | reporter increase, % at 5 µM | AID 1321 | HeLa Luc-Wee1K328M stability, luciferase luminescence; 100% = proteasome inhibitor MG132 effect | 1.2% of 220,000 active;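 active = activation above the mean of all tested compounds plus 3 SD, set per screening run, cut at about 8.8% in these data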;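 also: cells exposed to compound for 20 h before luminescence read; 0% = DMSO alone and 100% = MG132 at 30 µM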
Target sequence (P30291 whole entry K328M): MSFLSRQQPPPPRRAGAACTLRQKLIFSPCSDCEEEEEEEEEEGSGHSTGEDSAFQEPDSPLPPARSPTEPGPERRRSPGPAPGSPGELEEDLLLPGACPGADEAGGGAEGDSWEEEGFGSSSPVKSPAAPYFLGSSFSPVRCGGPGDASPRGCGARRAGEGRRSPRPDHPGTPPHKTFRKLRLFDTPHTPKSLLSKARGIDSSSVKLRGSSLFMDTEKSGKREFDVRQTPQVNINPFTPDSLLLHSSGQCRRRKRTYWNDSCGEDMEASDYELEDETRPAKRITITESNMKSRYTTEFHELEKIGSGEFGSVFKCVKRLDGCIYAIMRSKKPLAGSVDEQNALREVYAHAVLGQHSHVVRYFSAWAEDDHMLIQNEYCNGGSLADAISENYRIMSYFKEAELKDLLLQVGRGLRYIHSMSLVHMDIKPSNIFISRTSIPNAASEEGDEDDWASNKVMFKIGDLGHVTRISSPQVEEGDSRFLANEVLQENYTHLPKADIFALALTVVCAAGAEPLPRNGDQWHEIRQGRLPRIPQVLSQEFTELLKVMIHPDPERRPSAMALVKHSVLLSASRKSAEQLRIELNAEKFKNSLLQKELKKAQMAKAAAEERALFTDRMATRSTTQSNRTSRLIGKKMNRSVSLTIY
RanGTP-Impb inh: disruptors of Ran-importin-beta complex formation – biochemical, FRET, CFP-Ran, YFP-importin-beta, homogeneous, primary screen; cell-free CFP-Ran/YFP-importin-beta FRET ratio; inhibition, % (test concentration not listed); 1.1% of 300,000 active;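 active = more than half of the replicate wells show a fall in the fluorescence ratio signal beyond about 16%, limit read from the data, passing the limit was not always enough; inconclusive = exactly half of the replicate wells pass the set limit; inactive = fewer than half of replicates pass the limit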;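 also: 0% = DMSO wells and 100% = Ran loaded with GDP instead of GTP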
Runt-CBFb FRET: blocks binding of human RUNX1 Runt domain to CBFb; Cerulean-Runt/Venus-CBFb FRET ratio 530/480, 1 h; inhibition, % at 20 µM; 0.46% of 220,000 active; AID 1496;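 active = inhibition over about 50% at 20 µM in the single-dose screen, limit read from the data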;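 also: 0% = DMSO wells and 100% = excess unlabeled CBFb competitor control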
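Doses: 20 µM compound in 1% DMSO | Material: Cerulean-labeled Runt domain protein | Amount: Each fluorescent fusion protein 100 nM | Schedule: Two 1 h room-temperature incubations shielded from light | Measured by: FRET fluorescence | Evaluation: Loss of energy transfer signal | Controls: Unlabeled CBFb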
Efa HMGR inh: inhibitors of class II HMG-CoA reductase from Enterococcus faecalis; purified E. faecalis HMGR, NADPH absorbance 340 nm kinetic; inhibition, % at 10 µM; 0.41% of 190,000 active; AID 1066;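 active = inhibition above a set limit, the median over all tested compounds plus 3 SD, cut at about 9.5% in these data; inconclusive = no clear call, values can overlap the other calls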;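 also: enzyme runs in reverse so mevalonate oxidation gives rising NADPH absorbance; 0% = complete reaction with DMSO and 100% = background rate lacking mevalonate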
Wee1 degr conf: human Wee1 degradation inhibition, confirmation. shares compounds with Wee1 degr inh. HeLa Luc-Wee1K328M degradation, luminescence; vehicle 0%, proteasome-blocked wells 100%. activation, % at 5 µM. 4% of 1,100 active. AID 1410; in the data active = activation above about 8.9%
* marks the source's active call; other numbers are inactive results; ? = inconclusive; . = no result given.

SMILES	Runt-SMMHC FRET	PHOSPHO1 inh	Wee1 degr inh	RanGTP-Impb inh	Runt-CBFb FRET	Efa HMGR inh	Wee1 degr conf
C/C(=N\NC(=O)c1ccccc1)c1ccc(NC(=O)c2cccs2)cc1	2	-2	13*	7	0	-7	1
Cc1cc(F)ccc1NC(=O)c1ccc(NS(=O)(=O)c2cc(C(C)(C)C)ccc2C)cc1	4	-26	13*	-1	0	-5	1
Cc1ccc(NC(=S)N/N=C/c2cccn2Cc2ccccc2F)cc1	2	44	19*	1	2	.	1
Cc1ccccc1Nc1cc(C(=O)NCC2CCCO2)c2ccccc2n1 (centres undefined)	0	36	2	-1	0	.	.
CC1(C)C(=O)NCCN1C(=O)CCCC(=O)O	1	15	12*	-5	3	0	2
Cn1cccc1/C=C1\SC(=Nc2ccccc2)NC1=O	10	12	19*	12	3	.	14*
CN(C)CCCNc1oc(-c2ccccc2)nc1C#N	-1	-16	14*	2	-2	-3	-1
O=C(O)COc1ccccc1/C=N/NC(=O)CN1CCN(Cc2ccc(Cl)cc2)CC1	-2	-117	25*	3	1	.	2
COc1ccccc1-n1c(-c2ccco2)n[nH]c1=S	.	54	.	0	.	.	.
COc1ccc(CC(=O)O/N=C(\N)c2ccccn2)cc1	-5	-17	16*	5	3	.	4
NC(=O)c1cc(-c2ccccc2)nc(N2CCOCC2)n1	1	10	0	-2	0	-1	.
S=c1[nH]nc(-c2ccc(Br)cc2)n1-c1ccc(Br)cc1	.	-97	.	-1	.	.	.
O=C(CSc1nnc2ccccn12)NNC(=O)c1ccc(F)cc1	1	1	2	1	0	-6	.
CC(C)C(O)(C#CCN1CCCCC1)c1ccccc1 (centres undefined)	3	1	12*	0	-1	-6	2
C=CCNC(=O)c1ccccc1NC(=O)COc1ccccc1	-2	-7	1	4	0	2	.
CCOC(=O)N1CCC(=NNc2nc3ccccc3s2)CC1	1	43	6	4	0	.	.
COc1cccc(COC(=O)C2CCN(C(=O)c3ccc(F)cc3)CC2)c1OC	.	.	.	-1	.	.	.
CCOC(=O)/C(C#N)=C/c1c(Oc2cccc(C)c2)nc2c(C)cccn2c1=O	63	7	-1	-6	-5	-8	.
COCCN(CCOC)Cc1c(O)ccc2c1O/C(=C\c1ccco1)C2=O	.	27	.	-57	.	.	.
O=[N+]([O-])c1ccc(/C=N\NS(=O)(=O)c2ccc(F)cc2)o1	.	16	.	?	.	.	.
COc1ccc2cc(C(N)=O)c(=Nc3ccccc3)oc2c1	2	-10	11*	2	.	-7	5
Cn1c(=O)c2nc(-c3ccccc3)c(-c3ccccc3)nc2n(C)c1=O	.	.	.	6	.	.	.
CCCNC(=O)C12CCC(C)(c3nc4cc(C)c(C)cc4nc31)C2(C)C (centres undefined)	0	24	-2	.	-4	-2	.
COC(=O)c1ccccc1NC(=O)Cn1c(CCC(=O)O)ccc1-c1cccs1	21	5	17*	3	12	2	7
COc1ccc(C2SCC(=O)N2Cc2ccccc2)cc1 (centres undefined)	.	-12	.	2	.	.	.
O=C(Cn1cnc2sc3c(c2c1=O)CCCC3)NCC(=O)Nc1c(F)cc(F)cc1Br	.	49	.	-2	.	.	.
CCOc1ccc(CNC(=O)Cn2ccc3cc(S(=O)(=O)N4CCCCCC4)ccc32)cc1	.	29	.	2	.	.	.
CC1CCCC(NC(=O)c2ccc(COc3ccccc3)o2)C1C (centres undefined)	.	.	.	7	.	.	.

Bioassay records: PubChem BioAssay, several laboratories
